Assay outcomes from PubChem BioAssay.
DENV2 CPE: inhibitors of DENV2 cytopathic effect, primary screen, cell-based, plate reader, single concentration; AID 651640, 2012; DENV2-infected cells, cytopathic effect rescue; CPE inhibition, % at 9.99 µM; actives 1.7% (n = 350,000); in the data active means CPE inhibition above about 20%, passing the limit was not always enough; inconclusive means no clear call, values can overlap the other calls; tested in BHK-21 cells;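 further: 0% = median of neutral control wells and 100% = median of positive control wells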
Cneo AK release: Cryptococcus neoformans cell lysis inducers, primary screen, AK release luminescence, single concentration; C. neoformans lysis, adenylate kinase release luminescence, 4 h; normalised: neutral wells 0, clomiphene wells 100; lysis activity, % at 15 µM; actives 0.2% (n = 360,000); AID 651654, 2012;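 active means mean lysis activity across replicates of at least 80%, whatever share of replicates individually reach that level; inactive means mean lysis activity below 80%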
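Material – Cryptococcus neoformans yeast cells · Quantity – 5 × 10^6 yeast cells/mL · Buffer or medium – YPD medium · Compound – single dose · Timing – 4 h static compound exposure, 37 °C, read 1 h post-reagent · Signal – adenylate kinase release luminescence · Read-out basis – lysis from increased AK signal · Benchmarks – Clomiphene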
Statin myotox sup: suppressors of statin myotoxicity in C2C12 myotubes, primary screen, cell-based, single point, plate reader; C2C12 myotubes + simvastatin, ATP luminescence, 48 h; scaled: DMSO 0, geranylgeraniol control 100; actives 0.78% (n = 330,000); rescue of ATP level, % at 7.49 µM;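 active means mean ATP rescue above about 67%, or every replicate alone reaching that limit, limit read from the data, passing the limit was not always enough; inconclusive means no clear call, values can overlap the other calls; inactive means mean under the limit and some replicate under it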;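 further: myotubes were challenged with 10 µM simvastatin during compound exposure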
F508del corr: F508del CFTR correction, initial screen, CFBE line, single point; CFBE cells, YFP halide quenching; stimulated with forskolin plus potentiator P3; % fluorescence drop versus neutral controls; activity (quench increase), % at 7.58 µM; actives 0.36% (n = 350,000); AID 720511, 2013;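 active means mean added fluorescence quench of at least 8% versus neutral control, with both replicates also reaching 8%; inconclusive means only one of the mean or replicate conditions met; inactive means mean below 8% and not both replicates reaching 8%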;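 further: cells transiently co-express mutant CFTR-F508del with the halide-sensitive YFP; corrector assay measuring rescue of mutant channel to the surface after 24 h compound exposure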
PDI inh: inhibitors of human PDI, primary screen, biochemical, turbidity, single point, plate reader; Protein disulfide-isomerase (Homo sapiens), P07237; PDI insulin aggregation turbidity, A650, 90 min; inhibition, % at 10 µM; actives 0.052% (n = 350,000); AID 588391, 2011;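 active means mean inhibition across replicates of 30% or more, whatever share of single replicates reach that level; inconclusive means mean inhibition below 30% while every single replicate reaches 30%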
ERp5 inh: inhibitors of ERp5-driven insulin aggregation, primary screen, biochemical, turbidity, absorbance 650 nm, single point. Protein disulfide-isomerase A6 (Homo sapiens), Q15084. 90 min. inhibition, % at 9.99 µM. actives 0.05% (n = 350,000);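 active means mean replicate inhibition above about 25%, with every replicate also reaching it, limit read from the data, passing the limit was not always enough; inconclusive means only one of those two criteria met; inactive means neither criterion met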
Target sequence (Q15084 whole entry, looked up): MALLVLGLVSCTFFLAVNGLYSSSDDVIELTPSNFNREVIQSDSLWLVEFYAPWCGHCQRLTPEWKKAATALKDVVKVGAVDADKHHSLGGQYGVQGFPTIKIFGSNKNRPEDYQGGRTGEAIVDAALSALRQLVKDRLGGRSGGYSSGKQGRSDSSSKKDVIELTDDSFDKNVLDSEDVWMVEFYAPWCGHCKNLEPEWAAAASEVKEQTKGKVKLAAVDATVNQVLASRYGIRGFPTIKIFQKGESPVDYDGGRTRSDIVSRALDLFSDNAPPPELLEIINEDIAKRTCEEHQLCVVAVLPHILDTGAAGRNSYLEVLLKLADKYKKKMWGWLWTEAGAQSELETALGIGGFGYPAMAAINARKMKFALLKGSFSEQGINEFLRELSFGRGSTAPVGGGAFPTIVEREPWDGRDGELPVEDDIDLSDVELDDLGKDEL
Numbers without * were called inactive; ? = inconclusive; . = no result shown. This is a sample that favours compounds with a hit; in the whole collection about 2.3% have one here.

SMILES	DENV2 CPE	Cneo AK release	Statin myotox sup	F508del corr	PDI inh	ERp5 inh
CCN(C[C@H]1N[C@@](Cc2ccccc2)(C(=O)OC)[C@H]2C(=O)N(C)C(=O)[C@@H]12)S(=O)(=O)c1ccc(C(F)(F)F)cc1	0	0	-5	5	-5	7
O=C(C[C@H]1C=C[C@H](NC(=O)c2cccc(F)c2)[C@H](CO)O1)NCCN1CCCC1	4	-4	-2	0	.	5
CC(=O)c1cc(F)c(N2CCCC2)cc1C	.	1	101*	.	-2	.
CC(C)CCNC(=O)C1CC(c2ccccc2C(F)(F)F)=NO1 (stereo not drawn)	35*	-1	8	3	-3	-2
Cc1noc(C)c1S(=O)(=O)Nc1ccc2c(c1)CC(=O)N([C@H](C)CO)C[C@H](C)[C@H](CN(C)S(=O)(=O)c1cccs1)O2	-8	115*	-15	0	.	2
COCC(=O)Nc1ccc2c(c1)[C@H]1C[C@H](CC(=O)NCc3cccc(F)c3)O[C@@H](CO)[C@H]1O2	-6	-6	-1	0	.	5
CCN(C[C@H]1N[C@@](Cc2ccccc2)(C(=O)OC)[C@H]2C(=O)N(C)C(=O)[C@@H]12)S(=O)(=O)c1ccc(OC(F)(F)F)cc1	84*	1	-27	3	2	-2
CC(=O)c1cc(F)c(N2CCOCC2)cc1C	.	.	.	.	11	.
O=C(C1CCCC1)N1C[C@@H]2[C@H](c3ccccc31)[C@@H](CO)N2C(=O)Nc1cccc(F)c1	3	0	-2	1	.	-3
O=C(C[C@@H]1C=C[C@@H](NC(=O)c2cccc(F)c2)[C@H](CO)O1)NCCN1CCCC1	-5	95*	13	0	.	3
Cc1ccc(S(=O)(=O)N(C)C[C@H]2Oc3ccc(NS(=O)(=O)c4ccc(Cl)cc4)cc3CC(=O)N([C@@H](C)CO)C[C@H]2C)cc1	27*	1	31	-1	.	4
Cc1ccc(S(=O)(=O)N(C)C[C@@H]2Oc3ccc(NC(=O)NC4CCCCC4)cc3CC(=O)N([C@@H](C)CO)C[C@@H]2C)cc1	35*	-1	-86	1	.	-1
C[C@@H]1CCCCO[C@@H](CN(C)Cc2ccc(Cl)c(Cl)c2)[C@H](C)CN([C@@H](C)CO)C(=O)c2cc(NC(=O)C3CCCCC3)ccc2O1	5	1	.	1	.	-1
C[C@H](CO)N1C[C@H](C)[C@H](CN(C)S(=O)(=O)c2ccccc2)Oc2ccc(NS(=O)(=O)c3cccs3)cc2CC1=O	-10	3	9	0	.	1
CO[C@H]1CN(C)C(=O)c2cc(NC(C)=O)ccc2OC[C@H](C)N(C(=O)c2ccc(F)cc2)C[C@@H]1C	-2	0	-1	-1	.	-9
O=C(Nc1ccc2c(c1)[C@H]1C[C@H](CC(=O)N3CCCCC3)O[C@@H](CO)[C@H]1O2)C1CCOCC1	-3	54	1	1	.	2
Cc1ccc(S(=O)(=O)Nc2ccc3c(c2)CC(=O)N([C@@H](C)CO)C[C@H](C)[C@@H](CN(C)S(=O)(=O)c2cccs2)O3)cc1	6	9	77*	-8	.	18
CCOc1ccc(C(=O)NCC(=O)N2CCN(Cc3ccccc3)CC2)cc1	2	-1	0	10.0*	-4	0
Cc1noc(C)c1S(=O)(=O)Nc1ccc2c(c1)CC(=O)N([C@H](C)CO)C[C@@H](C)[C@H](CN(C)S(=O)(=O)c1cccs1)O2	1	0	9	-2	.	10
Cc1ccc(S(=O)(=O)Nc2ccc3c(c2)CC(=O)N([C@@H](C)CO)C[C@@H](C)[C@H](CN(C)S(=O)(=O)c2ccc(Cl)cc2)O3)cc1	49*	-4	58	0	.	.
C[C@@H]1CN([C@@H](C)CO)C(=O)Cc2cc(NS(=O)(=O)c3cccs3)ccc2O[C@H]1CN(C)S(=O)(=O)c1ccccc1	78*	58	-2	3	.	11
COC(=O)[C@]1(Cc2ccccc2)N[C@H](CN(C)C(=O)Nc2ccc(Cl)cc2)[C@@H]2C(=O)N(Cc3ccccc3)C(=O)[C@@H]21	22*	0	-2	0	2	6
CN(C)C(=O)c1cccc(-c2ccc([C@H]3[C@@H](CO)N4CCCCN(C(=O)C5CCCC5)C[C@H]34)cc2)c1	3	-1	.	-2	.	-1
Cc1ccc(S(=O)(=O)Nc2ccc3c(c2)CC(=O)N([C@H](C)CO)C[C@H](C)[C@@H](CN(C)S(=O)(=O)c2ccc(C)cc2)O3)cc1	67*	0	64	0	.	-4
O=C(O)c1ccnc(Cl)c1	.	-2	-7	.	-7	.
SMILES	DENV2 CPE	Cneo AK release	Statin myotox sup	F508del corr	PDI inh	ERp5 inh
COc1ccc(C2CC(=O)c3cc(OC)c(OC)cc32)cc1OC (stereo not drawn)	5	1	.	0	6	-5
O=C(C[C@H]1C=C[C@H](NC(=O)Nc2cc(F)ccc2F)[C@@H](CO)O1)NCCCN1CCOCC1	10	121*	-8	4	.	-4
Cc1noc(C)c1S(=O)(=O)Nc1ccc2c(c1)CC(=O)N([C@H](C)CO)C[C@H](C)[C@H](CN(C)C(=O)NC(C)C)O2	9	-3	4	2	.	-2
COc1ccc(C2c3cc(OC)c(OC)cc3CC3C(=O)OCC32)cc1OC (stereo not drawn)	-6	0	96*	1	-34	0
O=C(CSCc1cnn(-c2ccccc2)c1-n1cccc1)NCc1cccs1	.	-1	121*	.	2	.
O=C(C[C@H]1CC[C@H]2[C@@H](COC[C@H](O)CN2S(=O)(=O)c2ccccc2)O1)NCc1ccc(-c2ccccc2)cc1	2	-1	6	2	.	0
CCCNC(=O)Nc1ccc2c(c1)C(=O)N(C)C[C@@H](OC)[C@@H](C)CN(S(C)(=O)=O)[C@H](C)CO2	?	.	.	0	.	-4
COC(=O)[C@]1(Cc2ccccc2)N[C@H](CN(C)C(C)=O)[C@@H]2C(=O)N(C)C(=O)[C@@H]21	23*	1	2	-5	26	2
O=C(C[C@H]1CC[C@H](NC(=O)Nc2ccccc2F)[C@@H](CO)O1)NCc1ccc(F)cc1	-2	.	.	0	.	3
CCCNC(=O)NC(=O)CSc1nnc(C)n1N	.	-1	80*	.	-1	.
